Measurements as given in ChEMBL document CHEMBL1135138, “2-Aminothiazoles: a new class of agonist allosteric enhancers of A(1) adenosine receptors” (Bioorg Med Chem Lett, 2002).
Each block holds one compound with its values, some of them ahead of it. Calls of active or inactive are those of the source. No cut-off for these calls is given here.

Legend:
[1] = molecular target: T1, Adenosine receptor A1 (Homo sapiens) (UniProt P30542); assay: AE activity is the ratio of specific binding at the end of dissociation to specific binding at the end of 120 min of equilibration at 50 uM concentration to Adenosine A1 receptor
T1 sequence (whole entry): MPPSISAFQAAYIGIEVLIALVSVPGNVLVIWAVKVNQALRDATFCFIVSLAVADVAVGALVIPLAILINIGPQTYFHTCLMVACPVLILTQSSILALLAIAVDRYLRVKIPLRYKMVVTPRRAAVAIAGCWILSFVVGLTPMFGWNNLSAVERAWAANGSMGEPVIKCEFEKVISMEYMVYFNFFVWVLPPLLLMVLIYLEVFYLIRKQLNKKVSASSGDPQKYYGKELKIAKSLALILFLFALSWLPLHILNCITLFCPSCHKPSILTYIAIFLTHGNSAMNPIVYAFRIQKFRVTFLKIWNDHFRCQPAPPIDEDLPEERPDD
How it was run: (§1)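 Test agent from DMSO stock was added for 5 min. Dissociation was started with 8-CPT plus GTPγS and stopped after 10 min by glass-fibre filtration. Nonspecific binding (8-CPT/GTPγS, no agent) was subtracted. % = specific binding after dissociation ÷ after equilibration. Means of 2–3 experiments ±SEM.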

Adenosine receptor A1 = molecular target: T2, Adenosine receptor A1 (Homo sapiens, UniProt P30542); assay: Effective concentration against Adenosine A1 receptor
T2 sequence (P30542 whole entry): T1 sequence (whole entry)

[2] = molecular target: T1, Adenosine receptor A1 (Homo sapiens); assay: AE activity is the ratio of specific binding at the end of dissociation to specific binding at the end of 120 min of equilibration at 5 uM concentration to Adenosine A1 receptor; not significantly active; how it was run: as §1
[3] = molecular target: T1, Adenosine receptor A1 (Homo sapiens); assay: AE activity is the ratio of specific binding at the end of dissociation to specific binding at the end of 120 min of equilibration at 5 uM concentration to Adenosine A1 receptor; how it was run: as §1
[4] = molecular target: Adenosine receptor A2a (Homo sapiens) (UniProt P29274); assay: Percent allosteric enhancer (AE) activity from ratio of specific binding to Adenosine A2A receptor at end of dissociation to that of 120 min of equilibration
[5] = molecular target: T3, Adenosine receptor A3 (Homo sapiens) (UniProt P0DMS8); assay: Percent allosteric enhancer (AE) activity from ratio of specific binding to Adenosine A3 receptor at end of dissociation to that of 120 min of equilibration
T3 sequence (whole entry): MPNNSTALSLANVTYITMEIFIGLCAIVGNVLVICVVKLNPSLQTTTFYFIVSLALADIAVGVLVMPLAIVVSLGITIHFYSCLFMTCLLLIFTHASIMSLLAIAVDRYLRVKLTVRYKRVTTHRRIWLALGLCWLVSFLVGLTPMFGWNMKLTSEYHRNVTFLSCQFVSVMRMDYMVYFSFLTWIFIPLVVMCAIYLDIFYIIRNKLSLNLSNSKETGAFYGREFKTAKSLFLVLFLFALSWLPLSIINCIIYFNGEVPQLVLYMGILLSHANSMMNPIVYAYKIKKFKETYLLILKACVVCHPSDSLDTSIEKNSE

[6] = molecular target: T1, Adenosine receptor A1 (Homo sapiens); assay: AE activity is the ratio of specific binding at the end of dissociation to specific binding at the end of 120 min of equilibration at 50 uM concentration to Adenosine A1 receptor; not significantly active; how it was run: as §1

Chain of Adenosine receptor A2a (Homo sapiens) (P29274 whole entry): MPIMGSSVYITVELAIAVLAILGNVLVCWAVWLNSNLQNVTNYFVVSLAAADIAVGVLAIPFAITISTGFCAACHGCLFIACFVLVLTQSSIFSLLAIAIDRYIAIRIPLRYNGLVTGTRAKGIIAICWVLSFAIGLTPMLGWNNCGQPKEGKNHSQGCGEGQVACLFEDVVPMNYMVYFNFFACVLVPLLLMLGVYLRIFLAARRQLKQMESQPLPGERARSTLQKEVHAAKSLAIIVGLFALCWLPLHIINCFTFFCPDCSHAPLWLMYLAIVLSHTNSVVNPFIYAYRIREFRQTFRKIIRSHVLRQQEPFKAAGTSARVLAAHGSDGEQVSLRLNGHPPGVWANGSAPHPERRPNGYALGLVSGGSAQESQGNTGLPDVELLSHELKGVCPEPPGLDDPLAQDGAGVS

- EC50 (Adenosine receptor A1): 38 µM
Structure (SMILES): Nc1nc2c(s1)Cc1ccccc1-2
- AE activity [1]: 91%

Structure (SMILES): Nc1nc2c(s1)CCc1cc(OC3C=CC=C3)ccc1-2
- AE activity [2]: inactive

Structure (SMILES): CCCCCCCCOc1ccc2c(c1)CCc1sc(N)nc1-2
- AE activity [3]: 45%

Structure (SMILES): CC(=O)Oc1cccc2c1Cc1sc(N)nc1-2
- AE activity [3]: 74%
- AE activity [4]: 19%
- AE activity [5]: 22%

- EC50 (Adenosine receptor A1): 17 µM
Structure (SMILES): COc1cc2c(c(OC)c1OC)Cc1sc(N)nc1-2
- AE activity [3]: 60%

Structure (SMILES): Nc1nc2c(s1)CCc1cc(OC(=O)c3ccccc3)ccc1-2
- AE activity [3]: 54%

Structure (SMILES): Nc1nc2c(s1)COc1ccccc1-2
- AE activity [1]: 62%

Structure (SMILES): Nc1nc2c(s1)CCCCC2
- AE activity [6]: inactive

Structure (SMILES): Nc1nc2c(s1)-c1ccccc1CC2
- AE activity [6]: inactive

Structure (SMILES): Nc1nc2c(s1)-c1ccccc1C2
- AE activity [6]: inactive

Structure (SMILES): Nc1nc2c(s1)CCCc1ccccc1-2
- AE activity [6]: inactive

Structure (SMILES): CC(=O)Oc1ccc2c(c1)CCc1sc(N)nc1-2
- AE activity [1]: 95%
- AE activity [4]: 24%
- AE activity [5]: 30%

Structure (SMILES): COc1cc2c(cc1OC)-c1nc(N)sc1C2
- AE activity [1]: 78%
- AE activity [4]: 36%
- AE activity [5]: 29%

Structure (SMILES): CCCCCOc1ccc2c(c1)CCc1sc(N)nc1-2
- AE activity [3]: 41%

- EC50 (Adenosine receptor A1): 17 µM
Structure (SMILES): Nc1nc2c(s1)CCc1ccccc1-2
- AE activity [1]: 80%

Structure (SMILES): Nc1nc2c(s1)CCCC2
- AE activity [1]: 19%

Structure (SMILES): Nc1nc2c(s1)Cc1cc(Br)ccc1-2
- AE activity [6]: inactive

Structure (SMILES): COc1ccc2c(c1)CCc1sc(N)nc1-2
- AE activity [1]: 78%
- AE activity [4]: 18%
- AE activity [5]: 8%

Structure (SMILES): COc1cc2c(c(OC)c1OC)-c1nc(N)sc1C2
- AE activity [1]: 24%

Structure (SMILES): Nc1nc2c(s1)Cc1c(OC(=O)C3CCCCC3)cccc1-2
- AE activity [6]: inactive

- EC50 (Adenosine receptor A1): 50 µM
Structure (SMILES): COc1ccc2c(c1)Cc1sc(N)nc1-2
- AE activity [1]: 66%

- EC50 (Adenosine receptor A1): 4.2 µM
Structure (SMILES): Cc1ccc2c(c1)-c1nc(N)sc1C2
- AE activity [1]: 72%

Structure (SMILES): Cc1cccc2c1Cc1sc(N)nc1-2
- AE activity [1]: 81%

- EC50 (Adenosine receptor A1): 4.5 µM
Structure (SMILES): Nc1nc2c(s1)Cc1c(OC(=O)C3CCCC3)cccc1-2
- AE activity [1]: 85%
